According to ChEMBL document CHEMBL2150871, “Design, synthesis and biological evaluation of new peptide-based ureas and thioureas as potential antagonists of the thrombin receptor PAR1” (Eur J Med Chem, 2012):

Target: T1, Proteinase-activated receptor 1 (Homo sapiens) (UniProt P25116)
T1 sequence (whole entry): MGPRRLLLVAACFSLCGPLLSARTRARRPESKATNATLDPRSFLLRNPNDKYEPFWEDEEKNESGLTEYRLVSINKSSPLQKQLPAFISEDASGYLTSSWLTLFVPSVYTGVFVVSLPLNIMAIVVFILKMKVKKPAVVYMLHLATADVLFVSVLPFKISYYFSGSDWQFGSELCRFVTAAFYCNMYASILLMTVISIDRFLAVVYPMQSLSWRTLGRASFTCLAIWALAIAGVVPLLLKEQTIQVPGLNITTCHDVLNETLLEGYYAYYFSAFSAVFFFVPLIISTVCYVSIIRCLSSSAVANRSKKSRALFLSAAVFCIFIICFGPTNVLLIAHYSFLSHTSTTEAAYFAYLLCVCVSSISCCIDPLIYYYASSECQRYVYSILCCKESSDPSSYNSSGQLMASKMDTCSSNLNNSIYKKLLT
Assay: Antagonist activity at PAR1 in human platelets assessed as inhibition of SFLLRN-induced aggregation at 10 uM after 5 mins relative to vehicle-treated control
Type: functional
Procedure, shortened: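 Human donors who had taken no platelet-altering drugs for two weeks gave venous blood into 3.2% buffered citrate. Spun at 250×g for 7 min to give PRP, then 900×g for 10 min to give PPP, which served as optical reference and diluent. Diluted PRP was preincubated 5 min at 37 °C with compound or DMSO vehicle, then challenged with SFLLRN. Maximal optical aggregation at 5 min was compared with SFLLRN/vehicle to give % inhibition.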

inhibition: 98%
Structure (SMILES): NCC[C@H](NC(=O)[C@H](Cc1ccc(F)c(F)c1)NC(=O)Nc1ccc2c(CN3CCCC3)nn(Cc3c(Cl)cccc3Cl)c2c1)C(=O)NCc1ccccc1
